pIC50, pKi: −log10 of the molar value.
Experiments:
[1] = target: P2Y purinoceptor 12 (Homo sapiens, UniProt Q9H244); test: Displacement of [33P]ADP from human recombinant P2Y12 receptor expressed in CHO cells; assay type: cell-based
Outline: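 Washed membranes from CHO cells expressing synthetic human P2Y12, incubated 1 h at room temperature with 0.2 nM 33P-MeSADP in 50 mM Tris/100 mM NaCl/1 mM EDTA. Compound was tested as a 7-point 3-fold series in triplicate. Nonspecific binding was defined with 300 nM 2-MeSADP, followed by filtration.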

[2] = test system: Platelet; test: Relative potency, ratio of IC50 for drug to IC50 for AZD-6140 for platelet aggregation in human platelet rich plasma; assay type: functional
[3] = Antiplatelet aggregation activity against adenosine diphosphate-induced human platelet rich plasma assessed as inhibition of platelet aggregation by turbidimetric method; assay type: functional; conditions: Homo sapiens, Platelet, Plasma
Outline: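 Human PRP, prepared by two-step centrifugation and adjusted to 330 000 platelets/μL with PPP. Compound was preincubated 5 min at 37 °C in 0.5% DMSO, then 20 μM ADP was added. OD626 was read kinetically for 15 min at 37 °C with mixing between reads.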

P2Y purinoceptor 12, sequence (Q9H244 whole entry): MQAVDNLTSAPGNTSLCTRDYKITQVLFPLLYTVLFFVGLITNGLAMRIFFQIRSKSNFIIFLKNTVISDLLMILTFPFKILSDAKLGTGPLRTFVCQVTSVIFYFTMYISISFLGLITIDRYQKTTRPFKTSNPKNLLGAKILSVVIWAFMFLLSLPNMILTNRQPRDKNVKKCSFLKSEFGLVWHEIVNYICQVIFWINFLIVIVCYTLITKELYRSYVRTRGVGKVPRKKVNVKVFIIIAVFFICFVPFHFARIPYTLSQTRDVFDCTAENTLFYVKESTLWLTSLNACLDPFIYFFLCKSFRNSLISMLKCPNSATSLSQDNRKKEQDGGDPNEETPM

SMILES | pKi [1] | Ratio IC50 [2] | pIC50 [3]
CCOC(=O)N1CCN(C(=O)[C@H](CCC(=O)O)NC(=O)c2cc(N3CCC(CO)CC3)cc(-c3ccccc3)n2)CC1 | 7.27 | 22 | 4.72
CCCCOC(=O)N1CCN(C(=O)[C@H](CCC(=O)O)NC(=O)c2cc(OCC3CCN(C(C)=O)CC3)cc(-c3ccccc3)n2)CC1 | 8.41 | 1.4 | 5.68
CCCCCOC(=O)N1CCN(C(=O)[C@H](CCC(=O)O)NC(=O)c2cc(OCCN)cc(-c3ccccc3)n2)CC1 | 8.06 | 3 | 5.62
CCCCCCOC(=O)N1CCN(C(=O)[C@H](CCC(=O)O)NC(=O)c2cc(OCCO)cc(-c3ccccc3)n2)CC1 | 7.74 | 13 | 4.68
CCCCOC(=O)N1CCN(C(=O)[C@H](CCC(=O)O)NC(=O)c2cc(OC(=O)N3CCC(OCC)CC3)cc(-c3ccccc3)n2)CC1 | 8.68 | 1.2 | 6.00
CCOC(=O)N1CCN(C(=O)[C@H](CCC(=O)O)NC(=O)c2cc(N3CCC(COC)CC3)cc(-c3ccccc3)n2)CC1 |  | 9.7 | 5.00
CCCCCOC(=O)N1CCN(C(=O)[C@H](CCC(=O)O)NC(=O)c2cc(OCC3CCN(C(=O)C(F)(F)F)CC3)cc(-c3ccccc3)n2)CC1 | 8.35 | 4.8 | 5.46
CCOC(=O)N1CCN(C(=O)[C@H](CCC(=O)O)NC(=O)c2cc(N3CCC(N4CCCC4)CC3)cc(-c3ccccc3)n2)CC1 |  | 6 | 5.70
CCCCCOC(=O)N1CCN(C(=O)[C@H](CCC(=O)O)NC(=O)c2cc(NC(=O)OCC3CCNCC3)cc(-c3ccccc3)n2)CC1 | 8.77 | 3.7 | 5.24
CCOC(=O)N1CCN(C(=O)[C@H](CCC(=O)O)NC(=O)c2cc(OC3CCNCC3)cc(-c3ccccc3)n2)CC1 |  | 2.5 | 5.72
CCCCOC(=O)N1CCN(C(=O)[C@H](CCC(=O)O)NC(=O)c2cc(N3CCC(CNC)CC3)cc(-c3ccccc3)n2)CC1 |  | 1 | 
CCCCOC(=O)N1CCN(C(=O)[C@H](CCC(=O)O)NC(=O)c2cc(N3CCC(CN(C)C)CC3)cc(-c3ccccc3)n2)CC1 |  | 1.3 | 
CCOC(=O)N1CCN(C(=O)[C@H](CCC(=O)O)NC(=O)c2cc(OC)cc(-c3ccccc3)n2)CC1 |  | 55 | 4.41
CCCCOC(=O)N1CCN(C(=O)[C@H](CCC(=O)O)NC(=O)c2cc(OC3CCNCC3)cc(-c3ccccc3)n2)CC1 |  | 0.99 | 5.96
CCOC(=O)N1CCN(C(=O)[C@H](CCC(=O)O)NC(=O)c2cc(OCCCO)cc(-c3ccccc3)n2)CC1 |  | 12 | 5.05
CCCCCOC(=O)N1CCN(C(=O)[C@H](CCC(=O)O)NC(=O)c2cc(OCCCC)cc(-c3ccccc3)n2)CC1 |  | 28 | 4.55
CCCCCOC(=O)N1CCN(C(=O)[C@H](CCC(=O)O)NC(=O)c2cc(N3CCC(CNC)CC3)cc(-c3ccccc3)n2)CC1 |  | 0.99 | 
CCOC(=O)N1CCN(C(=O)[C@H](CCC(=O)O)NC(=O)c2cc(OCCO)cc(-c3ccccc3)n2)CC1 |  | 12 | 5.12
CCOC(=O)N1CCN(C(=O)[C@H](CCC(=O)O)NC(=O)c2cc(NC)cc(-c3ccccc3)n2)CC1 |  | 36 | 4.35
CCCCCCOC(=O)N1CCN(C(=O)[C@H](CCC(=O)O)NC(=O)c2cc(N3CCC(CN)CC3)cc(-c3ccccc3)n2)CC1 |  | 1.7 | 5.80
CCOC(=O)N1CCN(C(=O)[C@H](CCC(=O)O)NC(=O)c2cc(OCCN)cc(-c3ccccc3)n2)CC1 |  | 11 | 5.12
CCCCCOC(=O)N1CCN(C(=O)[C@H](CCC(=O)O)NC(=O)c2cc(N3CCC(O)CC3)cc(-c3ccccc3)n2)CC1 |  | 3.2 | 5.60
CCCCCOC(=O)N1CCN(C(=O)[C@H](CCC(=O)O)NC(=O)c2cc(N3CCC(CN)CC3)cc(-c3ccccc3)n2)CC1 |  | 0.62 | 
CCCCCOC(=O)N1CCN(C(=O)[C@H](CCC(=O)O)NC(=O)c2cc(N3CCC(CN4CCCC4)CC3)cc(-c3ccccc3)n2)CC1 |  | 0.93 | 
CCOC(=O)N1CCN(C(=O)[C@H](CCC(=O)O)NC(=O)c2cc(-c3ccccc3)cc(-c3ccccc3)c2)CC1 | 6.43 |  | < 4.00
CCNC(=O)N1CCN(C(=O)[C@H](CCC(=O)O)NC(=O)c2cccc(-c3ccccc3)n2)CC1 | 6.54 |  | 4.10

SMILES | pKi [1] | Ratio IC50 [2] | pIC50 [3]
CCOC(=O)N1CCN(C(=O)[C@H](CCC(=O)O)NC(=O)c2cc(OCC3CCNCC3)cc(-c3ccccc3)n2)CC1 |  | 2.7 | 5.40
CCOC(=O)N1CCN(C(=O)CNC(=O)c2cccc(-c3ccccc3)n2)CC1 | 5.79 |  | < 4.00
CCCCNC(=S)N1CCN(C(=O)[C@H](CCC(=O)O)NC(=O)c2cccc(-c3ccccc3)n2)CC1 | 8.10 |  | 4.25
CCC(=O)N1CCN(C(=O)[C@H](CCC(=O)O)NC(=O)c2cccc(-c3ccccc3)n2)CC1 | < 5.44 |  | < 4.00
CCCCCOC(=O)N1CCN(C(=O)[C@H](CCC(=O)O)NC(=O)c2cc(NC(=O)COC)cc(-c3ccccc3)n2)CC1 | 7.60 |  | < 5.00
CCOC(=O)N1CCN(C(=O)[C@H](CCC(=O)O)NC(=O)c2cc(NCCOC)cc(-c3ccccc3)n2)CC1 |  | 13 | 4.85
CCS(=O)(=O)N1CCN(C(=O)[C@H](CCC(=O)O)NC(=O)c2cccc(-c3ccccc3)n2)CC1 | < 5.44 |  | < 4.00
CCOC(=O)N1CCN(C(=O)[C@H](CCC(=O)O)NC(=O)c2cc(N3CCC(CN)CC3)cc(-c3ccccc3)n2)CC1 |  | 3.4 | 5.48
O=C(O)CC[C@H](NC(=O)c1cccc(-c2ccccc2)n1)C(=O)N1CCN(C(=O)Nc2ccccc2)CC1 | 6.07 |  | < 4.00
CCCCCOC(=O)N1CCN(C(=O)[C@H](CCC(=O)O)NC(=O)c2cc(CC3CCCCC3)cc(-c3ccccc3)n2)CC1 | 8.07 |  | < 5.00
CCCCCOC(=O)N1CCN(C(=O)[C@H](CCC(=O)O)NC(=O)c2cc(NC(=O)CN3CCOCC3)cc(-c3ccccc3)n2)CC1 | 8.52 |  | < 5.00
CCCCCCOC(=O)N1CCN(C(=O)[C@H](CCC(=O)O)NC(=O)c2cc(N3CCC(COC)CC3)cc(-c3ccccc3)n2)CC1 |  | 8.9 | 5.12
CCOC(=O)N1CCN(C(=O)CNC(=O)c2cc(-c3ccccc3)cc(-c3ccccc3)n2)CC1 | 6.13 |  | < 4.30
CCCN(CCC)c1cc(C(=O)N[C@@H](CCC(=O)O)C(=O)N2CCN(C(=O)OCC)CC2)nc(-c2ccccc2)c1 | 7.35 |  | < 4.00
CCCCCS(=O)(=O)N1CCN(C(=O)[C@H](CCC(=O)O)NC(=O)c2cccc(-c3ccccc3)n2)CC1 | < 5.44 |  | < 4.00
CCCCOC(=O)N1CCN(C(=O)[C@H](CCC(=O)O)NC(=O)c2cc(N3CCC(CN4CCCC4)CC3)cc(-c3ccccc3)n2)CC1 |  | 1 | 
CCCN1CCN(C(=O)[C@H](CCC(=O)O)NC(=O)c2cccc(-c3ccccc3)n2)CC1 | < 5.42 |  | < 4.00
O=C(O)CC[C@H](NC(=O)c1cccc(-c2ccccc2)n1)C(=O)N1CCN(S(=O)(=O)c2ccccc2)CC1 | 6.07 |  | < 4.00
CCOC(=O)N1CCN(C(=O)[C@H](CCC(=O)O)NC(=O)c2cc(-c3ccccc3)ccn2)CC1 | < 5.24 |  | < 4.00
CN(C)CC(=O)N1CCN(C(=O)[C@H](CCC(=O)O)NC(=O)c2cccc(-c3ccccc3)n2)CC1 | < 5.44 |  | < 4.00
CCCCCOC(=O)N1CCN(C(=O)[C@H](CCC(=O)O)NC(=O)c2cc(CCCCCO)cc(-c3ccccc3)n2)CC1 | 8.55 |  | < 5.00
CCCCC(=O)N1CCN(C(=O)[C@H](CCC(=O)O)NC(=O)c2cccc(-c3ccccc3)n2)CC1 | 5.84 |  | < 4.00
O=C(O)CC[C@H](NC(=O)c1cccc(-c2ccccc2)n1)C(=O)N1CCN(C(=O)OCC2CCCC2)CC1 | 7.34 |  | 4.09
CCCCCCNC(=O)N1CCN(C(=O)[C@H](CCC(=O)O)NC(=O)c2cccc(-c3ccccc3)n2)CC1 | 7.27 |  | < 4.00
CCOC(=O)N1CCN(C(=O)[C@H](CCC(=O)O)NC(=O)c2cc(N3CCC(O)CC3)cc(-c3ccccc3)n2)CC1 |  | 10 | 5.00

— ChEMBL document CHEMBL1157562, “Piperazinyl glutamate pyridines as potent orally bioavailable P2Y12 antagonists for inhibition of platelet aggregation” (J Med Chem, 2010)
